Measured values as given in ChEMBL document CHEMBL3588826, “Chimeric derivatives of functionalized amino acids and α-aminoamides: compounds with anticonvulsant activity in seizure models and inhibitory actions on central, peripheral, and cardiac isoforms of voltage-gated sodium channels” (Bioorg Med Chem, 2015).

Columns and labels:
[1] = Behavioural toxicity in po dosed albino Sprague-Dawley rat measured at 1 hr; type: organism-based; conditions: in vivo
Cytochrome P450 2B6 = molecular target: T1, Cytochrome P450 2B6 (Homo sapiens, UniProt P20813); test: Inhibition of human CYP2B6 at 10 uM; type: ADME
T1 sequence (P20813 whole entry): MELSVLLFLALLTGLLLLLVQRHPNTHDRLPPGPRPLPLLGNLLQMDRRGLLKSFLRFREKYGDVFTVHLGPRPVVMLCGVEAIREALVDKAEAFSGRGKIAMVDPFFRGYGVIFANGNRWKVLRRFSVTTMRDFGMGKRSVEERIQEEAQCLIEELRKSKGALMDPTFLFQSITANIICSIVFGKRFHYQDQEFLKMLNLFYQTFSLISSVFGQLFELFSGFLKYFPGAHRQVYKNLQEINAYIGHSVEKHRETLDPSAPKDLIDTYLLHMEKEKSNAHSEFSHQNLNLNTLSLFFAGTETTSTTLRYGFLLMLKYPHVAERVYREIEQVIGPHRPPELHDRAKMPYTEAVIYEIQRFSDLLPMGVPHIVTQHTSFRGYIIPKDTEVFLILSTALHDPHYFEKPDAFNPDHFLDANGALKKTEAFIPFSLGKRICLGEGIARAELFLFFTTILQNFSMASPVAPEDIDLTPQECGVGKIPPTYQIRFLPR
Method in brief: (§1)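 Test compound at 10 μM against a human CYP450 panel (CYP1A2, 2B6, 2C8, 2C9, 2C19, 2D6, 3A4/5). Direct inhibition was measured, and time-dependent inhibition was measured after a 30-min preincubation.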

Cytochrome P450 3A5 = Cytochrome P450 3A5 (Homo sapiens, UniProt P20815); test: Inhibition of human CYP3A5 at 10 uM; type: ADME; method in brief: as §1
Cytochrome P450 3A5, sequence (P20815 whole entry): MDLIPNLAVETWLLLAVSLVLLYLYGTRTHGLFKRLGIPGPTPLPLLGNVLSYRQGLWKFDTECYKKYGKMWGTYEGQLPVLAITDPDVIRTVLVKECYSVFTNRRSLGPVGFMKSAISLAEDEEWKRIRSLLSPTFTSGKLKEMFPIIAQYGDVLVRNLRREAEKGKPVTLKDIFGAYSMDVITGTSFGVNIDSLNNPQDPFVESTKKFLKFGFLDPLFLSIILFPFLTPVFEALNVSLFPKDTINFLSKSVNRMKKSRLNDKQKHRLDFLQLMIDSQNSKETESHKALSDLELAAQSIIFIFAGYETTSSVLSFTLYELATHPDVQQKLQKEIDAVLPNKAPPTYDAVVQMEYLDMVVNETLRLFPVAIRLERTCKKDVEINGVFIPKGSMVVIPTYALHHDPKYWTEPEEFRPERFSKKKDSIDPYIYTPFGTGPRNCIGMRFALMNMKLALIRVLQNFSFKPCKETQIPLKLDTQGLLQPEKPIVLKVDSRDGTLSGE

Rattus norvegicus = test: Toxicity in po dosed Sprague-Dawley rat assessed as decrease in thymus weight administered via gavage; type: organism-based; conditions: in vivo
Method in brief: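 Non-GLP repeated-dose study: female Sprague-Dawley rats given compound by oral gavage once daily for 7 days at 20, 60 and 180 mg/kg/day. Endpoints included weight bearing, gait coordination, respiratory rate, relative organ weights (liver, spleen, thymus), clinical chemistry and gross pathology; NOAEL derived.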

[2] = molecular target: Sodium channel protein type 1 subunit alpha (Homo sapiens) (UniProt P35498); test: Inhibition of human Nav1.1 expressed in HEK293 cells assessed as half-maximal voltage for steady state fast-inactivation at 10 uM by whole cell patch-clamp electrophysiology (reference value: -64.11 +/-3.63 mV); type: cell-based
Mus musculus = test: Anticonvulsant activity in ip dosed albino Carworth Farms No. 1 mouse measured at 0.25 hrs by maximal electroshock seizure test; type: functional; conditions: Carworth Farms No. 1, ip
Method in brief: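 Screened under the NIH anticonvulsant program in male albino Carworth Farms No. 1 mice (ip) and male albino Sprague-Dawley rats (ip or oral). Protection tested by maximal electroshock or 6 Hz (32 mA) psychomotor stimulation.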

In the case of `COC[C@@H](NC(C)=O)C(=O)NCc1ccc(Oc2cccc(OC(F)(F)F)c2)cc1`, the TD50 at 1 h [1] is reported as 240 mg/kg, the “inhibition (INH)” value (Cytochrome P450 2B6) is reported as “Not Active” and the “inhibition (INH)” value (Cytochrome P450 3A5) is reported as “Not Active”. For the same compound, the Activity (Rattus norvegicus) was “Toxic”, the V1/2 [2] was -76.7 mV and the ED50 (Mus musculus) was 6.5 mg/kg.
